Experimental findings from PubChem BioAssay AID651708 (Sanford-Burnham Center for Chemical Genomics, 2012) are described below.

What all share (assay): antagonism across CCR6, APJ and CXCR6 receptors, profiling panel, selectivity assay for CXCR6 antagonist project, cell-based, CHO-K1 PathHunter beta-arrestin, luminescence, set 3 (AID 651708)
The target of experiment [1] is Apelin receptor (Homo sapiens) (UniProt P35414). The following applies: antagonist mode, APJ. In a few lines: (§1)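 Signal: β-arrestin recruitment luminescence; test system: CHO-K1 PathHunter β-arrestin cell lines for APJ, CCR6 or CXCR6; also added: APJ 10 nM Apelin-13, CCR6 14 nM CCL20, CXCR6 CXCL16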
The target of experiment [2] is C-X-C chemokine receptor type 6 (Homo sapiens) (UniProt O00574). As to conditions: antagonist mode. The procedure, abridged:
as §1

The target of experiment [3] is C-C chemokine receptor type 6 (Homo sapiens) (UniProt P51684). The following applies: antagonist mode. In a few lines: as §1

Calls of active or inactive are those of the source.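 Rule for the calls: active = compound with IC50 above 30 µM at both the APJ and CCR6 off-target receptors, and at most 10 µM at CXCR6; inactive = the rest.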 A value given as a limit tells only on which side of the number the result lay.

Chain of C-X-C chemokine receptor type 6 (Homo sapiens) (O00574 whole entry, looked up): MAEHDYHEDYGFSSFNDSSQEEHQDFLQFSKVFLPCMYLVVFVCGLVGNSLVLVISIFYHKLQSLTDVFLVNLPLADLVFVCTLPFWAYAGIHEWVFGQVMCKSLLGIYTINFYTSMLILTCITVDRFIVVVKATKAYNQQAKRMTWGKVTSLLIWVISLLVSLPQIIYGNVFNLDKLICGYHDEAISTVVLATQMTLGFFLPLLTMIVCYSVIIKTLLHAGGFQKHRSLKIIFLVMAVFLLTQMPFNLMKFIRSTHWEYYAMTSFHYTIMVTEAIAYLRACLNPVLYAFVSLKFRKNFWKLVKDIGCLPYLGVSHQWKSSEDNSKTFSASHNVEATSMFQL
Chain of C-C chemokine receptor type 6 (Homo sapiens) (P51684 whole entry, looked up): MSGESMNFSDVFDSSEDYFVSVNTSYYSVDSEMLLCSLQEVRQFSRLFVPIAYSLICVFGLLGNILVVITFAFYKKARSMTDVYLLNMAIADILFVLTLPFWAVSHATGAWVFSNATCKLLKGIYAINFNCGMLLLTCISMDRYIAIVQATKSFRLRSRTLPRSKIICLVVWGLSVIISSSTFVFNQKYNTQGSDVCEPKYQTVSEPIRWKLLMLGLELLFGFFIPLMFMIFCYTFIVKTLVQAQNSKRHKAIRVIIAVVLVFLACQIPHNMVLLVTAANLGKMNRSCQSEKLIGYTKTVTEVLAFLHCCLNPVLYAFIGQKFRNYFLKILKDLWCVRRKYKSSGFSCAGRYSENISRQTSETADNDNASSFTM
Chain of Apelin receptor (Homo sapiens) (P35414 whole entry, looked up): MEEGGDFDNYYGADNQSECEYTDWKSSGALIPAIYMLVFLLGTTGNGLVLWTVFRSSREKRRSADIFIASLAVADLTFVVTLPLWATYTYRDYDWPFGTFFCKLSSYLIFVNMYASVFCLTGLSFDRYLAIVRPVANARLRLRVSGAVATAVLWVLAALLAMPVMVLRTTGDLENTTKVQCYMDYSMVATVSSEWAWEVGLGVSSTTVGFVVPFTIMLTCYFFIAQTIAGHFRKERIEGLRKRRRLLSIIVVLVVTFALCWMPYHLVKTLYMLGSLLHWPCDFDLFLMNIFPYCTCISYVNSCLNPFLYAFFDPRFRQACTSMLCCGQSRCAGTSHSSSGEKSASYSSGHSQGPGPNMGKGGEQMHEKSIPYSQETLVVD

The IC50 is the concentration needed to halve the response being measured. `COc1cc(OC)cc(C(=O)NC2CC3CCCC(C2)N3CC(=O)Nc2ccc(F)cc2)c1` (stereo unspecified): the IC50 is > 79 µM (inactive) in experiment [1] (mean of runs); over 79 µM in experiment [1] (run 1); over 79 µM in experiment [1] (run 2); > 79 µM (inactive) in experiment [2] (CXCR6, mean of runs); over 79 µM in experiment [2] (CXCR6, run 1); over 79 µM in experiment [2] (CXCR6, run 2). Also, the IC50 in experiment [3] (CCR6, mean of runs) was > 79 µM (inactive); in experiment [3] (CCR6, run 1) it was over 79 µM; in experiment [3] (CCR6, run 2), over 79 µM.
As to `COc1ccc(NC(=O)CN2C3CCCC2CC(NC(=O)c2cc(OC)c(OC)c(OC)c2)C3)cc1` (stereo unspecified), the IC50 is > 79 µM (inactive) in experiment [1] (mean of runs); over 79 µM in experiment [1] (run 1); over 79 µM in experiment [1] (run 2); 12.4 µM in experiment [2] (CXCR6, run 1); 26.4 µM in experiment [2] (CXCR6, run 2); > 79 µM (inactive) in experiment [3] (CCR6, mean of runs). Besides, the IC50 in experiment [3] (CCR6, run 1) was over 79 µM; in experiment [3] (CCR6, run 2), over 79 µM. The IC50 entry in experiment [2] (CXCR6, mean of runs) is “inactive”.
In the case of `COc1cccc(C(=O)NC2CC3CCCC(C2)N3CC(=O)Nc2ccccc2)c1` (stereo unspecified), the IC50 in experiment [1] (mean of runs) is > 79 µM (inactive); in experiment [1] (run 1), over 79 µM; in experiment [1] (run 2), over 79 µM; in experiment [2] (CXCR6, mean of runs), > 79 µM (inactive); in experiment [2] (CXCR6, run 1) it was over 79 µM; in experiment [2] (CXCR6, run 2) it was over 79 µM. Moreover, the IC50 was > 79 µM (inactive) in experiment [3] (CCR6, mean of runs); over 79 µM in experiment [3] (CCR6, run 1); over 79 µM in experiment [3] (CCR6, run 2).
Consider `COc1ccc(C(=O)NC2CC3CCCC(C2)N3CC(=O)Nc2ccc(C)cc2)cc1OC` (stereo unspecified), for which the IC50 in experiment [1] (mean of runs) is > 79 µM (inactive); in experiment [1] (run 1), over 79 µM; in experiment [1] (run 2), over 79 µM; in experiment [2] (CXCR6, mean of runs), > 79 µM (inactive); in experiment [2] (CXCR6, run 1), over 79 µM; in experiment [2] (CXCR6, run 2), over 79 µM. Also, the IC50 in experiment [3] (CCR6, mean of runs) is > 79 µM (inactive); in experiment [3] (CCR6, run 1), over 79 µM; in experiment [3] (CCR6, run 2) it was over 79 µM.
For `COc1ccc(NC(=O)CN2C3CCCC2CC(NC(=O)c2cc(OC)cc(OC)c2)C3)cc1` (stereo unspecified), the IC50 in experiment [1] (mean of runs) was > 79 µM (inactive); in experiment [1] (run 1), over 79 µM; in experiment [1] (run 2), over 79 µM; in experiment [2] (CXCR6, mean of runs), > 79 µM (inactive); in experiment [2] (CXCR6, run 1) it was over 79 µM; in experiment [2] (CXCR6, run 2) it was over 79 µM. The IC50 in experiment [3] (CCR6, mean of runs) is > 79 µM (inactive); in experiment [3] (CCR6, run 1), over 79 µM; in experiment [3] (CCR6, run 2), over 79 µM.
Regarding `COc1cccc(C(=O)NC2CC3CCCC(C2)N3CC(=O)Nc2ccc(Cl)cc2)c1` (stereo unspecified), the IC50 is > 79 µM (inactive) in experiment [1] (mean of runs); over 79 µM in experiment [1] (run 1); over 79 µM in experiment [1] (run 2); > 79 µM (inactive) in experiment [2] (CXCR6, mean of runs); over 79 µM in experiment [2] (CXCR6, run 1); over 79 µM in experiment [2] (CXCR6, run 2). The IC50 in experiment [3] (CCR6, mean of runs) was > 79 µM (inactive); in experiment [3] (CCR6, run 1) it was over 79 µM; in experiment [3] (CCR6, run 2), over 79 µM.
On to `COc1ccc(C(=O)NC2CC3CCCC(C2)N3CC(=O)Nc2ccc(F)cc2)cc1OC` (stereo unspecified), for which the IC50 was > 79 µM (inactive) in experiment [1] (mean of runs); over 79 µM in experiment [1] (run 1); over 79 µM in experiment [1] (run 2); > 79 µM (inactive) in experiment [2] (CXCR6, mean of runs); over 79 µM in experiment [2] (CXCR6, run 1); over 79 µM in experiment [2] (CXCR6, run 2). Moreover, the IC50 was > 79 µM (inactive) in experiment [3] (CCR6, mean of runs); over 79 µM in experiment [3] (CCR6, run 1); over 79 µM in experiment [3] (CCR6, run 2).
`COc1cc(C(=O)NC2CC3CCCC(C2)N3CC(=O)Nc2ccc(F)cc2)cc(OC)c1OC` (stereo unspecified): the IC50 in experiment [1] (mean of runs) was > 79 µM (inactive); in experiment [1] (run 1), over 79 µM; in experiment [1] (run 2), over 79 µM; in experiment [2] (CXCR6, mean of runs) it was 3.51 µM; in experiment [2] (CXCR6, run 1) it was 3.08 µM; in experiment [2] (CXCR6, run 2), 3.95 µM. For the same compound, the IC50 in experiment [3] (CCR6, mean of runs) was > 79 µM (inactive); in experiment [3] (CCR6, run 1) it was over 79 µM; in experiment [3] (CCR6, run 2) it was over 79 µM.
In the case of `O=C(CN1C2CCCC1CC(NC(=O)c1ccccc1)C2)Nc1ccccc1` (stereo unspecified), the IC50 is > 79 µM (inactive) in experiment [1] (mean of runs); over 79 µM in experiment [1] (run 1); over 79 µM in experiment [1] (run 2); > 79 µM (inactive) in experiment [2] (CXCR6, mean of runs); over 79 µM in experiment [2] (CXCR6, run 1); over 79 µM in experiment [2] (CXCR6, run 2). Moreover, the IC50 is > 79 µM (inactive) in experiment [3] (CCR6, mean of runs); over 79 µM in experiment [3] (CCR6, run 1); over 79 µM in experiment [3] (CCR6, run 2).
On to `O=C(CN1C2CCCC1CC(NC(=O)c1ccc3c(c1)OCO3)C2)Nc1ccccc1` (stereo unspecified), for which the IC50 in experiment [1] (mean of runs) is > 79 µM (inactive); in experiment [1] (run 1), over 79 µM; in experiment [1] (run 2), over 79 µM; in experiment [2] (CXCR6, mean of runs), > 79 µM (inactive); in experiment [2] (CXCR6, run 1), over 79 µM; in experiment [2] (CXCR6, run 2) it was over 79 µM. In addition, the IC50 in experiment [3] (CCR6, mean of runs) was > 79 µM (inactive); in experiment [3] (CCR6, run 1), over 79 µM; in experiment [3] (CCR6, run 2) it was over 79 µM.
As to `COc1ccc(C(=O)NC2CC3CCCC(C2)N3CC(=O)Nc2ccc(Cl)cc2)cc1OC` (stereo unspecified), the IC50 in experiment [1] (mean of runs) was > 79 µM (inactive); in experiment [1] (run 1), over 79 µM; in experiment [1] (run 2), over 79 µM; in experiment [2] (CXCR6, mean of runs) it was > 79 µM (inactive); in experiment [2] (CXCR6, run 1), over 79 µM; in experiment [2] (CXCR6, run 2), over 79 µM. The IC50 in experiment [3] (CCR6, mean of runs) was > 79 µM (inactive); in experiment [3] (CCR6, run 1), over 79 µM; in experiment [3] (CCR6, run 2) it was over 79 µM.
In the case of `COc1ccccc1NC(=O)CN1C2CCCC1CC(NC(=O)c1cc(OC)c(OC)c(OC)c1)C2` (stereo unspecified), the IC50 in experiment [1] (run 1) was over 79 µM; in experiment [1] (run 2) it was 25.4 µM; in experiment [2] (CXCR6, mean of runs), 1.95 µM; in experiment [2] (CXCR6, run 1) it was 1.81 µM; in experiment [2] (CXCR6, run 2), 2.09 µM; in experiment [3] (CCR6, mean of runs), > 79 µM (inactive). Also, the IC50 in experiment [3] (CCR6, run 1) was over 79 µM; in experiment [3] (CCR6, run 2) it was over 79 µM.
As to `COc1cc(C(=O)NC2CC3CCCC(C2)N3CC(=O)Nc2ccc(Cl)cc2)cc(OC)c1OC` (stereo unspecified), the concentration for half-maximal inhibition (IC50) in experiment [1] (run 1) was over 79 µM; in experiment [1] (run 2) it was 52.7 µM; in experiment [2] (CXCR6, mean of runs) it was 1.46 µM; in experiment [2] (CXCR6, run 1) it was 1.27 µM; in experiment [2] (CXCR6, run 2), 1.65 µM; in experiment [3] (CCR6, mean of runs), > 79 µM (inactive). The half-inhibitory concentration (IC50) was over 79 µM in experiment [3] (CCR6, run 1) and over 79 µM in experiment [3] (CCR6, run 2).
Regarding `COc1ccc(C(=O)NC2CC3CCCC(C2)N3CC(=O)Nc2ccccc2)cc1` (stereo unspecified), the IC50 was > 79 µM (inactive) in experiment [1] (mean of runs); over 79 µM in experiment [1] (run 1); over 79 µM in experiment [1] (run 2); > 79 µM (inactive) in experiment [2] (CXCR6, mean of runs); over 79 µM in experiment [2] (CXCR6, run 1); over 79 µM in experiment [2] (CXCR6, run 2). Besides, the IC50 in experiment [3] (CCR6, mean of runs) was > 79 µM (inactive); in experiment [3] (CCR6, run 1), over 79 µM; in experiment [3] (CCR6, run 2), over 79 µM.
On to `COc1ccc(C(=O)NC2CC3CCCC(C2)N3CC(=O)Nc2ccc(C)cc2)cc1` (stereo unspecified), for which the IC50 in experiment [1] (mean of runs) is > 79 µM (inactive); in experiment [1] (run 1) it was over 79 µM; in experiment [1] (run 2) it was over 79 µM; in experiment [2] (CXCR6, mean of runs), > 79 µM (inactive); in experiment [2] (CXCR6, run 1), over 79 µM; in experiment [2] (CXCR6, run 2) it was over 79 µM. Moreover, the IC50 in experiment [3] (CCR6, mean of runs) is > 79 µM (inactive); in experiment [3] (CCR6, run 1), over 79 µM; in experiment [3] (CCR6, run 2), over 79 µM.
`COc1cc(OC)cc(C(=O)NC2CC3CCCC(C2)N3CC(=O)Nc2ccccc2)c1` (stereo unspecified): the 50% inhibitory concentration (IC50) in experiment [1] (run 1) is over 79 µM; in experiment [1] (run 2), 11.2 µM; in experiment [2] (CXCR6, mean of runs) it was > 79 µM (inactive); in experiment [2] (CXCR6, run 1) it was over 79 µM; in experiment [2] (CXCR6, run 2) it was over 79 µM; in experiment [3] (CCR6, mean of runs), > 79 µM (inactive). The IC50 in experiment [3] (CCR6, run 1) was over 79 µM; in experiment [3] (CCR6, run 2), over 79 µM.
